Activity calls are given as the source filed them. The rule behind the calls is not given here.
Key:
A549 = assay: Growth inhibition of human A549 cells after 72 hrs by MTT assay; format: functional, cell-based; settings: A549, 72 h
How it was run: (§1)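 MTT colorimetric growth assay. Cells are seeded at 10,000–40,000 cells/mL depending on cell type and allowed to plate for 24 h, then cultured 72 h with or without compound. Formazan from mitochondrial MTT reduction is read spectrophotometrically at 570 nm (reference 630 nm). IC50 is the growth-inhibitory concentration.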

PC-3 = assay: Growth inhibition of human PC3 cells after 72 hrs by MTT assay; format: functional, cell-based; settings: PC-3, 72 h; how it was run: as §1
[1] = Growth inhibition of human U373 cells after 72 hrs by MTT assay; format: functional, cell-based, U-373MG ATCC; settings: U373 MG; how it was run: as §1
MCF7 = assay: Growth inhibition of human MCF7 cells after 72 hrs by MTT assay; format: functional, cell-based; settings: MCF7, 72 h; how it was run: as §1
[2] = Growth inhibition of human OE21 cells after 72 hrs by MTT assay; format: functional, cell-based; settings: OE21, 72 h; how it was run: as §1
SK-MEL = assay: Growth inhibition of human SK-MEL cells after 72 hrs by MTT assay; format: functional, cell-based; how it was run: as §1
U-373MG ATCC [3] = assay: Anticancer activity against human U373 cells assessed as reduction in cell proliferation at 10 uM for 3 days by quantitative video microscopy relative to control; format: functional, cell-based
How it was run: (§2)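 U373 glioblastoma cells filmed by computer-assisted phase-contrast (quantitative videomicroscopy) over three days of culture with or without compound. Cell population growth is judged from morphology: reduced proliferation is taken as cytostatic effect, direct cell killing as cytotoxic effect, and round-shaped cells as cell death. Comparison is against untreated control.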

U-373MG ATCC [4] = assay: Anticancer activity against human U373 cells assessed as cell death at 10 uM for 3 days by quantitative video microscopy; format: functional, cell-based; how it was run: as §2
U-373MG ATCC [5] = assay: Cytostatic activity against human U373 cells assessed as increase in mitosis duration at 10 uM after 3 days by quantitative video microscopy relative to control; format: functional, cell-based
How it was run: (§3)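 Human U373 glioblastoma cultures are recorded by quantitative videomicroscopy with or without compound. In-house software scores mitosis duration (min) and mitosis number, with number normalized to initial cell count at t = 0 h. Values are compared with untreated control.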

U-373MG ATCC [6] = assay: Anticancer activity against human U373 cells assessed as reduction in cell proliferation at 5 uM for 3 days by quantitative video microscopy relative to control; format: functional, cell-based; how it was run: as §2
U-373MG ATCC [7] = assay: Anticancer activity against human U373 cells assessed as cell death at 5 uM for 3 days by quantitative video microscopy; format: functional, cell-based; how it was run: as §2
U-373MG ATCC [8] = assay: Cytostatic activity against human U373 cells assessed as decrease in mitosis duration at 5 uM after 3 days by quantitative video microscopy relative to control; format: functional, cell-based; how it was run: as §3

| SMILES | IC50 (A549) | IC50 (PC-3) | IC50 (MCF7) | IC50 (SK-MEL) | IC50 [1] | IC50 [2] | Activity (U-373MG ATCC [3]) | Activity (U-373MG ATCC [4]) | Activity (U-373MG ATCC [5]) | Activity (U-373MG ATCC [6]) | Activity (U-373MG ATCC [7]) | Activity (U-373MG ATCC [8]) |
| --- | --- | --- | --- | --- | --- | --- | --- | --- | --- | --- | --- | --- |
| CCOc1ccc(C2CC2C(=O)NNc2nncc3ccccc23)cc1 (stereo not drawn) | > 100 µM | 94 µM | – | – | 91 µM | – | – | – | – | – | – | – |
| COc1ccc(C2CC2C(=O)NNc2nncc3ccccc23)cc1 (stereo not drawn) | 96 µM | 64 µM | 72 µM | 68 µM | 83 µM | 48 µM | – | – | – | – | – | – |
| COc1ccc(C2CC2C(=O)NNC(=O)c2ccncc2)cc1 (stereo not drawn) | > 100 µM | > 100 µM | – | – | > 100 µM | – | – | – | – | – | – | – |
| CC(C)=CCOc1ccc(C2CC2C(=O)NNC(=O)c2ccncc2)cc1 (stereo not drawn) | > 100 µM | > 100 µM | – | – | > 100 µM | – | – | – | – | – | – | – |
| CCOc1ccc(C2CC2c2nnc3c4ccccc4cnn23)cc1 (stereo not drawn) | 66 µM | > 100 µM | – | – | 44 µM | – | – | – | – | – | – | – |
| CC(C)=CCC/C(C)=C/COc1ccc(C2CC2C(=O)NNC(=O)c2ccncc2)cc1 (stereo not drawn) | 78 µM | > 100 µM | – | – | 84 µM | – | – | – | – | – | – | – |
| CC(C)=CCOc1ccc(C2CC2C(=O)NNc2nncc3ccccc23)cc1 (stereo not drawn) | 82 µM | 81 µM | 69 µM | 67 µM | 81 µM | 38 µM | – | – | – | – | – | – |
| O=C(NNc1nncc2ccccc12)C1CC1c1ccc(OC(F)(F)F)cc1 (stereo not drawn) | 87 µM | 92 µM | 54 µM | 29 µM | 85 µM | 42 µM | – | – | – | – | – | – |

Molecules with a lower IC50 (A549), results first:

| IC50 (A549) | IC50 (PC-3) | IC50 (MCF7) | IC50 (SK-MEL) | SMILES | IC50 [1] | IC50 [2] | Activity (U-373MG ATCC [3]) | Activity (U-373MG ATCC [4]) | Activity (U-373MG ATCC [5]) | Activity (U-373MG ATCC [6]) | Activity (U-373MG ATCC [7]) | Activity (U-373MG ATCC [8]) |
| --- | --- | --- | --- | --- | --- | --- | --- | --- | --- | --- | --- | --- |
| 10 µM | 44 µM | 34 µM | 81 µM | O=C(NNC(=O)C1CC1c1ccc(OCC(F)(F)F)cc1)c1ccncc1 (stereo not drawn) | 19 µM | 31 µM | – | – | – | – | – | – |
| 48 µM | 67 µM | 8 µM | 29 µM | O=C(NNc1nncc2ccccc12)C1CC1c1ccc(OCC(F)(F)F)cc1 (stereo not drawn) | 25 µM | 17 µM | – | – | – | – | – | – |
| 45 µM | 8 µM | 9 µM | 72 µM | CC(C)=CCC/C(C)=C/COc1ccc(C2CC2c2nnc3c4ccccc4cnn23)cc1 (stereo not drawn) | 63 µM | 5 µM | – | – | – | – | – | – |
| 64 µM | 38 µM | 37 µM | 29 µM | FC(F)(F)COc1ccc(C2CC2c2nnc3c4ccccc4cnn23)cc1 (stereo not drawn) | 58 µM | 9 µM | – | – | – | – | – | – |
| 36 µM | 24 µM | 23 µM | 25 µM | CC(C)=CCC/C(C)=C/COc1ccc(C2CC2C(=O)NNc2nncc3ccccc23)cc1 (stereo not drawn) | 9 µM | 9 µM | Active | inactive | Active | – | – | – |
| 37 µM | 49 µM | 37 µM | 57 µM | FC(F)(F)Oc1ccc(C2CC2c2nnc3c4ccccc4cnn23)cc1 (stereo not drawn) | 37 µM | 30 µM | – | – | – | – | – | – |
| 56 µM | > 100 µM | – | – | O=C(NNC(=O)C1CC1c1ccc(OC(F)(F)F)cc1)c1ccncc1 (stereo not drawn) | 37 µM | – | – | – | – | – | – | – |
| 40 µM | 29 µM | 29 µM | 40 µM | COc1ccc(C2CC2c2nnc3c4ccccc4cnn23)cc1 (stereo not drawn) | 28 µM | 26 µM | – | – | – | – | – | – |
| 56 µM | 22 µM | 19 µM | 26 µM | CC(C)=CCOc1ccc(C2CC2c2nnc3c4ccccc4cnn23)cc1 (stereo not drawn) | 4 µM | 8 µM | – | – | – | Active | inactive | Active |
| 43 µM | > 100 µM | – | – | CCOc1ccc(C2CC2C(=O)NNC(=O)c2ccncc2)cc1 (stereo not drawn) | 63 µM | – | – | – | – | – | – | – |

Reference: ChEMBL document CHEMBL1156155, “Synthesis and anticancer activity evaluation of 2(4-alkoxyphenyl)cyclopropyl hydrazides and triazolo phthalazines” (Bioorg Med Chem, 2010)
